STAT3 activator: increases IL-6 driven STAT3 reporter signal; U3A cells, IL-6 STAT3-luciferase reporter, luminescence; 100% = signal with IL-6 EC80 alone; activation (% of control), % at 5.6 µM; 190,000 compounds, 0.91% hits;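 active means activation above the screen-wide mean of compound activation plus 3 SD, cut at about 130% in these data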;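 further: 0% = background luminescence of wells with medium and substrate only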
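system = STAT3-luciferase reporter U3A cells | reagent = IL-6 stimulus at 33 ng/mL final | timing = 1 h compound pre-exposure, 6 h IL-6 stimulation, 37 °C | measured by = luminescence | evaluation = % activation versus median of IL-6-stimulated wells | control set = IL-6-only wells as 100% reference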
HSV replic up: HSV replication enhancement; AID 1956; 220,000 compounds, 0.005% hits; maximum fold increase; HSV replication augmentation in cells, fold increase; in the data active means maximum fold increase above about 1.5; inconclusive means no clear call, values can overlap the other calls; tested in PC3 cells
STAT3 blocker: STAT3 signaling inhibition | 190,000 compounds, 0.89% hits | inhibition, % at 5.5 µM | U3A cells, IL-6 STAT3-luciferase reporter, luminescence; host cell line lacks STAT1;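 active means inhibition above the mean inhibition across all screened compounds plus 3 SD, cut at about 44% in these data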;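 further: 0% = DMSO only wells and 100% = 100 µM nifuroxazide control wells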
STAT1 activator: increases IFN-gamma driven STAT1 reporter signal. NIH 3T3 STAT1-luciferase reporter, luminescence; 100% = IFN-gamma alone, no compound. activation (% of control), % at 5.5 µM. AID 932. 200,000 compounds, 2.6% hits;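 active means activation above the screen-wide mean activation plus 3 SD, cut at about 130% in these data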;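 further: raw ratio to IFN-gamma control signal so 100% means no change and 0% no light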
STAT1 inh: inhibitors of IFN-gamma induced STAT1 signaling. 200,000 compounds, 0.35% hits. AID 920. inhibition, % at 5.5 µM. NIH 3T3 STAT1-luciferase reporter, luminescence;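 active means inhibition above a set limit, the mean inhibition across all tested compounds plus 3 SD, cut at about 34% in these data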;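 further: 0% = IFN-gamma with DMSO and 100% = IFN-gamma with 300 µM nifuroxazide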
Cl transport mod: modulators of human KCC2 chloride dependent transport; Q9H2X9; KCC2 cells, thallium flux FluoZin-2 fluorescence; B-score of Tl+ flux slope (higher = more flux/activation; lower = inhibition) at 10 µM; 190,000 compounds, 2.2% hits;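 active means thallium flux slope and its plate-corrected score both differing from the plate sample mean at a set confidence after two filtering rounds, in either direction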;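 further: slope of fluorescence scaled to starting intensity during 10 to 20 s after thallium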
* hit, by the source's call; i = inactive; ? = inconclusive; . = no result given. Most compounds without a hit are left out; they make up all but 5.5% or so of the library.

SMILES	STAT3 activator	HSV replic up	STAT3 blocker	STAT1 activator	STAT1 inh	Cl transport mod
c1cc2c(cc1C1=NNC(=NC3CC3)SC1)OCCO2	10.4	i	108.3*	12.3	93.6*	0.391
O=[N+]([O-])c1ccc(CSc2nc3ccccc3[nH]2)cc1	98.0	i	-2.7	141.0*	-45.0	-1.51
CC1=C(C#N)C(/C=N/OCc2ccc(F)cc2Cl)CC(=O)N1 (stereo unspecified)	97.6	i	5.0	96.3	3.4	-0.467
N#Cc1ccc(Cl)cc1NC(=O)COC(=O)c1ccc(S(=O)(=O)N2CCCC2)cc1	133.8*	.	-43.1	89.9	11.0	1.23
COc1ccc(-c2csc(NCc3ccco3)n2)cc1	104.6	i	1.1	135.2*	-36.9	-0.103
O=C(Cn1ncc(N2CCCC2)c(Cl)c1=O)c1ccc(Cl)cc1	110.2	i	-0.1	135.6*	-41.1	-1.9
CN1CC(=O)N(CC(=O)NCc2ccc3c(c2)OCO3)C1=O	97.0	i	0.6	95.1	5.3	0.896
COCCNc1c(-c2ccc(OC)c(OC)c2)nc2ccc(Cl)cn12	82.7	i	24.1	94.2	4.7	-1.35
COc1cccc(-c2cc(C(=O)Nc3nc4ccccc4s3)c3ccccc3n2)c1	110.5	i	-1.9	92.9	7.9	1.25
CCOC(=O)c1ccc(N/C=C/C(=O)C(C)(C)C)cc1	88.3	i	18.8	135.7*	-40.0	0.0044
COc1cc(/C=C(\C#N)c2nc3ccccc3[nH]2)ccc1OC(=O)c1ccco1	96.1	.	4.9	114.7	-16.7	-1.45
O=C(OCc1nc2ccccc2s1)c1cccc(S(=O)(=O)N2CCOCC2)c1	139.0*	i	-40.2	130.3*	-33.0	-5.1*
CCn1c(O)c(C=Nc2ccccc2)sc1=O	99.8	i	5.5	130.1*	-33.9	.
CCCCN(C(=O)CSc1cc(C)c2ccccc2n1)c1c(N)n(Cc2ccccc2)c(=O)[nH]c1=O	96.2	i	5.8	98.0	1.6	0.622
O=C1c2cccc3c(N4CCCCC4)ccc(c23)C(=O)N1c1cccc(O)c1	99.8	?	2.5	130.4*	-31.6	0.577
COc1cc(S(=O)(=O)N2CCOCC2)ccc1NC(=O)COC(=O)CC12CC3CC(CC(C3)C1)C2	97.3	i	1.7	98.3	1.9	0.211
Cc1ccc(NC(=O)c2ccccc2NS(=O)(=O)c2ccc(Cl)s2)cc1S(=O)(=O)N1CCOCC1	108.4	.	-0.4	99.5	0.6	-4.22*
O=C1c2cccc3cccc(c23)C(=O)N1c1ccncc1	77.3	i	29.1	84.8	9.7	1.51
O=C(NNc1nc(-c2ccc(Cl)cc2)cs1)c1ccco1	100.3	i	2.0	113.8	-15.5	-4.57
Cc1nnc(C)n1/N=C/c1ccc(-c2ccccc2)cc1	95.7	i	6.9	94.3	6.4	-0.0369
CC1Cc2cc(C3(O)C(=O)c4ccccc4C3=O)ccc2N1 (stereo unspecified)	106.7	i	-3.5	99.8	0.2	.
Cc1cc(C)nc(Nc2n[nH]c(-c3ccccc3C)n2)n1	91.3	i	10.7	135.3*	-37.5	-0.0636
CC1CCCN(c2ccc(C(=O)NCc3ccccc3)cn2)C1 (stereo unspecified)	100.4	i	1.8	136.9*	-40.3	0.0316
COc1ccc(/C=C/C(=O)c2c(O)cc(C)oc2=O)c(OC)c1	122.7	i	-28.1	138.2*	-41.9	.
Brc1ccc(/C=N/Nc2ccccn2)cc1	85.4	i	21.7	137.8*	-37.9	-0.264
SMILES	STAT3 activator	HSV replic up	STAT3 blocker	STAT1 activator	STAT1 inh	Cl transport mod
COc1cccc(N/C=C/c2onc(C)c2[N+](=O)[O-])c1	94.8	i	14.6	143.7*	-47.1	-0.00159
COc1ccc(NC(=O)c2cc(-c3cccs3)on2)cc1OC	93.7	i	11.1	108.7	-9.5	0.129
Cc1cccc(N2CCN(C(=O)CCCOc3ccccc3)CC2)c1C	115.3	i	-12.4	131.6*	-34.7	.
O=C(CSc1nc(-c2ccccc2)ns1)N1CCOCC1	93.8	i	17.8	141.8*	-46.7	0.0865
CCOC(=O)c1ccc(NCc2nc3ccccc3n2C)cc1	96.7	i	7.6	138.8*	-42.4	-2.38
CCOc1ccc(C(=O)N/N=C/c2ccccc2[N+](=O)[O-])cc1	95.3	i	9.8	134.0*	-38.5	0.0426
CCN(CC)c1ccc(C=C(c2nnnn2-c2ccccc2)c2nnnn2-c2ccccc2)cc1	105.2	3.09*	-9.0	93.5	7.3	-0.8
CCCc1nnc(NC(=O)c2cccnc2)s1	.	i	.	.	.	0.358
Cc1csc(NC(=O)CSc2nncc(=O)n2N)n1	98.1	i	10.5	104.2	-4.2	0.866
COc1ccc(Cl)cc1NC(=O)C12CCC(C)(C(=O)O1)C2(C)C (stereo unspecified)	90.1	i	15.7	102.1	-2.3	.
COc1ccc(-n2cnc3sc(-c4ccccc4)cc3c2=O)cc1	98.5	i	8.5	149.4*	-54.8	0.533
Cc1c(O)nc(SCC(=O)Nc2ccc3c4c(cccc24)CC3)n(-c2ccc(F)cc2)c1=O	106.6	i	-10.5	99.8	0.2	0.0838
CCCC(=O)Nc1nc2ccc(C(=O)OCC)cc2s1	107.4	i	0.1	126.9	-29.7	.
Fc1ccc(Cn2ccc(-c3cnc(-c4ccccc4)s3)n2)cc1	84.8	i	23.8	131.2*	-33.8	.
Cc1cccc(S(=O)(=O)c2c(N)n(Cc3ccco3)c3nc4ccccc4nc23)c1	95.0	?	12.2	85.2	16.1	-5.53*
CN1CCN(Cn2cc(/C=C/C(=O)c3ccccc3)c3ccccc32)CC1	90.9	i	16.1	131.2*	-34.0	-1.12
N=c1c2c(n(Cc3ccc([N+](=O)[O-])cc3)c3c1CCC3)CCCC2	96.0	i	13.4	96.1	4.4	-0.142
O=C(NC(=S)Nc1ccc(N2CCOCC2)cc1)c1cccc(Cl)c1	98.2	i	1.3	112.1	-13.6	6.93*
CC(=O)Nc1ccc(NC(=S)NC(=O)c2cc3ccccc3o2)cc1	93.2	i	8.0	102.2	-2.4	0.101
N#Cc1nc(COc2ccccc2)oc1N1CCN(Cc2ccccc2)CC1	94.9	i	13.2	104.6	-5.0	.
O=C(CCCn1c(=O)[nH]c2cc(Cl)ccc2c1=O)NCCC1=CCCCC1	106.6	i	-8.1	93.3	6.4	-2.58
O=C1CCCN1c1ccc(S(=O)(=O)N2CCN(c3ccccc3)CC2)cc1	97.0	i	6.8	92.9	5.7	1.77
CNC(=S)N/N=C/c1cccc(OCc2ccccc2F)c1	96.0	i	2.4	132.2*	-36.3	0.725
Cc1ccc(NC(=O)c2ccc3nc[nH]c3c2)c(O)c1	127.2	i	-32.4	111.5	-13.5	-2.64
CC(C)(C)NC(=O)CSc1nc2ccccc2n1-c1ccccc1	102.3	i	3.3	106.4	-7.0	-0.0974

Compound activity deposited in PubChem by several laboratories.
